Screening data (PubChem)
Compounds with a hit are over-represented: about 2.3% of the library has one in this group of screens.
TRPC4 agonist = opens the mouse TRPC4 cation channel. HEK293 TRPC4beta/mu-opioid, Fluo4 calcium fluorescence; stronger effect = higher value. B-score at 10 µM. actives 0.49% (n = 310,000);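 active means B-score above 5 SD of library B-scores, and initial fluorescence ratio not above library mean plus 5 SD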;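 further: positive B-score marks a calcium rise read as TRPC4 activation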
Target sequence (Q9QUQ5 whole entry, looked up): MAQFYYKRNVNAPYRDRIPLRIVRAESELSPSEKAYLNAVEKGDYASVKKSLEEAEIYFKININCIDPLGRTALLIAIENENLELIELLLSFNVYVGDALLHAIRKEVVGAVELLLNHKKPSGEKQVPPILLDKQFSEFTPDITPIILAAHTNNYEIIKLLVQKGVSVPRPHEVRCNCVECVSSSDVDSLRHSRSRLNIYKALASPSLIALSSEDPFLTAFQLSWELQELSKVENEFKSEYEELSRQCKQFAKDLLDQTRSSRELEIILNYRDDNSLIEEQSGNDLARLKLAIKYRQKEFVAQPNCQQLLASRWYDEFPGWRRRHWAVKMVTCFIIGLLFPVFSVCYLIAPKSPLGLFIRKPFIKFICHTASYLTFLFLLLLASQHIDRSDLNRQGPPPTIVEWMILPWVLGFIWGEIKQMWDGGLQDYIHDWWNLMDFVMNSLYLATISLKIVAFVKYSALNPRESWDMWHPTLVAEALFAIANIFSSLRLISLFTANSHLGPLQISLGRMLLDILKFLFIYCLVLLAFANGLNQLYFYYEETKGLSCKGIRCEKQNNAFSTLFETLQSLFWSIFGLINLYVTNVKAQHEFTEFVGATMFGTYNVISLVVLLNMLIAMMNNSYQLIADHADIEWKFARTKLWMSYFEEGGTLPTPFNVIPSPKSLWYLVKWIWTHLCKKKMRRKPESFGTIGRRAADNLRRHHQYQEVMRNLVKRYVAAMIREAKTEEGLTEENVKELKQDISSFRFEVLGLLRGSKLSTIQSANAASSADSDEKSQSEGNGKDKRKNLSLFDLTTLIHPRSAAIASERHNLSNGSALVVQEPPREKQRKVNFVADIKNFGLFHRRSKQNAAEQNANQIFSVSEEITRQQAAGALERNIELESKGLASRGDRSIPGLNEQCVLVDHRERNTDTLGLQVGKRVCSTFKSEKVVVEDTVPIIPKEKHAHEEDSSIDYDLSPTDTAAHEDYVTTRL
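Material: TRPC4beta and mu-opioid receptor HEK293 stable cells | Incubation: 45 min room-temperature Fluo4 loading, 110 s read | Detection: Kinetic Fluo4 calcium fluorescence | Measure: Integrated baseline-normalised fluorescence ratio, converted to per-well B score | Benchmarks: Low control buffer alone, high control maximal DAMGO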
TRPC6 inh = inhibitors of mouse TRPC6 channel. Q61143. HEK293-TRPC6, membrane potential dye, ACh-evoked depolarization; stronger effect = lower value. B-score at 10 µM. actives 1.1% (n = 310,000);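 active means B-score under library mean minus 3 SD, initial fluorescence not abnormally high, positive integrated signal ratio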;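 further: B-score derived from integrated fluorescence ratio over the kinetic read; more negative B-score means stronger inhibition of depolarization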
TRPC4 inh = blocks the mouse TRPC4 cation channel; HEK293 TRPC4beta/mu-opioid, DAMGO-evoked Fluo4 calcium flux; stronger effect = lower value; B-score at 10 µM; actives 0.39% (n = 300,000); AID 2247;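 active means B-score over 3 SD under the library average, no early fluorescence shift, positive overall ratio signal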
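System: stable TRPC4beta/mu-opioid receptor HEK293 cells; Dosing: single-point compound dosing; Measured by: Fluo4 Ca2+ flux fluorescence; Read-out basis: per-well B score of integrated baseline-normalized Fluo4 ratio.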
TRPC6 activator = mouse TRPC6 channel activation | HEK293-TRPC6 membrane potential dye fluorescence; stronger effect = higher value | AID 2550 | actives 0.13% (n = 310,000) | Q61143 | B-score at 10 µM;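 active means B-score of the integrated fluorescence ratio above library mean plus 3 SD, and starting fluorescence ratio within library mean plus 5 SD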;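 further: higher score means more depolarization so channel activation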
TRPC4 PAM = allosteric potentiators of mouse TRPC4 channel; HEK293 TRPC4beta/mu-opioid, DAMGO EC20, Fluo-4 Ca2+ flux; stronger effect = higher value; actives 0.42% (n = 310,000); Q9QUQ5; B-score at 10 µM;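 active means B-score of calcium response area above 5 SD of library B-scores, with initial fluorescence ratio within 5 SD of library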
TRPC4 spec 2 = second check of whether TRPC6 inhibitors also affect mouse TRPC4. AID 2776. HEK293 TRPC4/MOR, membrane potential dye fluorescence; channel activated by saturating DAMGO dose. actives 42% (n = 920). shares compounds with TRPC6 inh. inhibition, % at 10 µM;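 active means compounds whose fluorescence signal differed from control wells by over 3 SD, either direction, in both duplicate plates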
TRPC4 spec = tests whether TRPC6 inhibitors also affect mouse TRPC4. shares compounds with TRPC6 inh. HEK293 TRPC4/mu-opioid, membrane potential fluorescence. activity change, negative = inhibition, % at 10 µM. actives 61% (n = 920). AID 2777;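 active means rise or fall in signal beyond 3 SD of buffer-only wells in both replicate plates, either sign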;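 further: integrated kinetic ratio of fluorescence range over baseline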
HEK293 MPD ctr 2-1 = parental HEK293 nonspecific activity of TRPC6 inhibitors, second screen. actives 31% (n = 920). signal change vs control, % at 10 µM. shares compounds with TRPC6 inh. parental HEK293 membrane potential dye fluorescence; maximal acetylcholine challenge after compound addition;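 active means membrane potential signal moving either way by over 3 SD of the maximum-effect control, in both duplicate plates, meaning non-specific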
HEK293 MPD ctr-1 = checks TRPC6 inhibitor effects in parental HEK293 cells | shares compounds with TRPC6 inh | parental HEK293 membrane potential dye fluorescence | membrane potential signal change, % at 10 µM | actives 60% (n = 920);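 active means membrane potential signal shifting up or down by more than 3 SD of buffer-only wells, on both duplicate plates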
HEK293 MPD ctr-2 = parental HEK293 nonspecific activity of TRPC6 modulators | shares compounds with TRPC6 inh | membrane potential dye fluorescence | membrane potential signal change, % at 10 µM | actives 51% (n = 2,400) | AID 488924;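 active means membrane potential signal moves up or down beyond 5 SD from buffer-only wells, on both duplicate plates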
HEK293 MPD ctr 2-2 = second counter-screen for TRPC6 modulators: effect in parental HEK293 cells; shares compounds with TRPC6 inh; membrane potential dye fluorescence; after compound, maximal acetylcholine stimulation; inhibition, % at 10 µM; actives 14% (n = 2,400); AID 488926;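 active means membrane potential signal drops by more than 5 SD from the mean control signal, in both duplicate plates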
TRPC4/MOR mod = mouse TRPC4 off-target activity of TRPC6 modulators; shares compounds with TRPC6 inh; HEK293 TRPC4/mu-opioid, membrane potential fluorescence; percent change from control (negative = decrease, positive = increase), % at 10 µM; actives 69% (n = 2,400);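 active means membrane potential signal moved up or down beyond 5 SD of buffer control wells, in both duplicate plates, actives on both sides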
TRPC4/MOR inh 2 = mouse TRPC4 off-target activity of TRPC6 modulators, second screen | shares compounds with TRPC6 inh | HEK293 TRPC4/mu-opioid, membrane potential dye fluorescence; stimulated with maximal-effect DAMGO | inhibition, % at 10 µM | actives 55% (n = 2,400);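 active means drop in membrane potential signal beyond 5 SD of the control wells in both duplicate plates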;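 further: TRPC4 counter screen for TRPC6 hits run under conditions tuned for TRPC6 not TRPC4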
TRPC6 block conf = confirmation of mouse TRPC6 inhibitors; shares compounds with TRPC6 inh; HEK293-TRPC6, membrane potential dye, ACh-evoked depolarization; inhibition, % at 10 µM; actives 43% (n = 3,300);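 active means fluorescence ratio falls more than 5 SD below the full-stimulation control mean, in both duplicate runs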;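 further: integrated fluorescence ratio of peak minus minimum over baseline after agonist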
TRPC6 act conf = mouse TRPC6 activator confirmation; AID 488961; activation, % at 10 µM; HEK293-TRPC6 membrane potential dye fluorescence, FDSS; shares compounds with TRPC6 inh; actives 11% (n = 2,800);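 active means ratio signal rise beyond 5 SD above unstimulated control wells' mean, seen in both duplicate runs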
Large screens that a line does not name were inactive (follow-up assays come after a bar, where shown).

CCOC(=O)c1c(C)n(C)c2ccc(O)c(CN3CCCCC3)c12	TRPC6 inh -8 | HEK293 MPD ctr-2 -172% | HEK293 MPD ctr 2-2 inactive | TRPC4/MOR mod -30% | TRPC4/MOR inh 2 59% | TRPC6 block conf 66% | TRPC6 act conf inactive
CC1CCCN(C(=O)C2COc3ccccc3O2)C1 (stereo not drawn)	TRPC6 inh -5.01 | HEK293 MPD ctr-2 inactive | HEK293 MPD ctr 2-2 inactive | TRPC4/MOR mod 8.5% | TRPC4/MOR inh 2 inactive | TRPC6 block conf 49.0%
Cc1ccc2ccc3cccnc3c2n1	TRPC6 inh -5.8 | HEK293 MPD ctr-2 -248% | HEK293 MPD ctr 2-2 inactive | TRPC4/MOR mod -36% | TRPC4/MOR inh 2 inactive | TRPC6 block conf 44% | TRPC6 act conf inactive
CN1CCN(c2ccc(Cl)cc2NC(=O)c2ccc(S(=O)(=O)N3CCCCCC3)cc2)CC1	none
CCOC1=C/C(=C/c2c(N)n3nc(-c4ccccc4)sc3nc2=O)C=CC1=O	TRPC6 inh -5.26, TRPC6 activator 13.2 | HEK293 MPD ctr-2 427.5% | HEK293 MPD ctr 2-2 140.0% | TRPC4/MOR mod 52.0% | TRPC4/MOR inh 2 inactive | TRPC6 block conf inactive | TRPC6 act conf 73.0%
COCCNc1c(-c2cc3ccc(C)c(C)c3[nH]c2=O)nc2ccccn12	TRPC6 inh -5.1 | HEK293 MPD ctr-2 inactive | HEK293 MPD ctr 2-2 inactive | TRPC4/MOR mod inactive | TRPC4/MOR inh 2 inactive | TRPC6 block conf inactive | TRPC6 act conf inactive
CC(C(=O)Nc1ccc([N+](=O)[O-])cc1)N1CCN(C/C=C/c2ccccc2)CC1 (stereo not drawn)	TRPC6 inh -5.98 | HEK293 MPD ctr-2 inactive | HEK293 MPD ctr 2-2 inactive | TRPC4/MOR mod inactive | TRPC4/MOR inh 2 54.0% | TRPC6 block conf inactive | TRPC6 act conf inactive
CN1C(=O)CSC1=Nc1ccc(F)cc1	none
O=[N+]([O-])c1ccc(OCCCCN2CCc3ccccc3C2)cc1	TRPC6 inh -8.4 | TRPC4 spec 2 44% | TRPC4 spec inactive | HEK293 MPD ctr 2-1 inactive | HEK293 MPD ctr-1 inactive | TRPC6 block conf inactive | TRPC6 act conf inactive
CC(C)c1ccccc1OCCCCCN1CCOCC1	TRPC4 PAM 13
CCOC(=O)c1cc2[nH]c3ccccc3c2[n+](-c2ccc([N+](=O)[O-])cc2)c1C	TRPC6 inh -7.6 | HEK293 MPD ctr-2 -275% | HEK293 MPD ctr 2-2 inactive | TRPC4/MOR mod -50% | TRPC4/MOR inh 2 56% | TRPC6 block conf 60% | TRPC6 act conf inactive
CCCC[n+]1ccc(-c2nc3ccc([N+](=O)[O-])cc3[nH]2)cc1	TRPC6 inh -6.79 | TRPC4 spec 2 56.0% | TRPC4 spec -16.8% | HEK293 MPD ctr 2-1 -90.0% | HEK293 MPD ctr-1 -262.5% | TRPC6 block conf 73.0% | TRPC6 act conf inactive
CCOC(=O)c1c(N2C(=O)Nc3ccccc3N2O)sc2c1CCCCC2	none
COc1ccc(C2c3ccc4ccccc4c3Oc3ncn(CCN(C)C)c(=N)c32)cc1 (stereo not drawn)	TRPC6 inh -5.4 | HEK293 MPD ctr-2 115% | HEK293 MPD ctr 2-2 inactive | TRPC4/MOR mod 10% | TRPC4/MOR inh 2 69% | TRPC6 block conf inactive
OC(COC(c1ccccc1)c1ccccc1)CN1CCN(c2cccc(Cl)c2)CC1 (stereo not drawn)	none
CSCCC(NC(=O)c1ccccc1)C(=O)N/N=C(\C)Cc1ccccc1 (stereo not drawn)	none
CCN(CC)c1ccc(C=C2C(=O)OC(C)(C(C)(C)C)OC2=O)cc1 (stereo not drawn)	TRPC6 activator 46 | HEK293 MPD ctr-2 inactive | HEK293 MPD ctr 2-2 inactive | TRPC4/MOR mod 102% | TRPC4/MOR inh 2 inactive | TRPC6 block conf inactive | TRPC6 act conf inactive
CCc1cccc(C)c1NC(=S)NCC(c1cccnc1)N(C)C (stereo not drawn)	TRPC4 agonist 91
COCCN(CCOC)c1nc(S(=O)(=O)c2ccc(C)cc2)c(Cl)s1	TRPC6 inh -5.4 | HEK293 MPD ctr-2 106% | HEK293 MPD ctr 2-2 inactive | TRPC4/MOR mod 24% | TRPC4/MOR inh 2 inactive | TRPC6 block conf inactive
Cc1ccccc1OCCC(=O)N1CCN(S(=O)(=O)c2ccc(Cl)cc2)CC1	none
N=c1c2c(n(Cc3ccc(F)cc3)c3c1CCC3)CCCC2	TRPC6 inh -5.4 | HEK293 MPD ctr-2 -188% | HEK293 MPD ctr 2-2 inactive | TRPC4/MOR mod -30% | TRPC4/MOR inh 2 30% | TRPC6 block conf inactive | TRPC6 act conf inactive
CCOc1ccccc1Nc1cc(C)nc2ccc(C)cc12	TRPC6 inh -7.7 | TRPC4 spec 2 46% | TRPC4 spec -13% | HEK293 MPD ctr 2-1 inactive | HEK293 MPD ctr-1 -209% | TRPC6 block conf 62% | TRPC6 act conf inactive
CCOC(=O)C1CCCN(CC(=O)Nc2c(F)c(F)c(F)c(F)c2F)C1 (stereo not drawn)	none
C#Cc1ccc(CN2CCCC(C(=O)Nc3ccccc3Oc3cccnc3)C2)cc1 (stereo not drawn)	TRPC4 inh -6
